By bioavailability is commonly meant the share of a dose that reaches the circulation, judged against a reference dose that is usually intravenous. By clearance is commonly meant the volume of plasma or blood freed of the substance per unit of time. Usually half-life stands for the time needed for the level to fall by half in the phase considered. One may read the Ki as a dissociation constant, usually derived from enzyme kinetics or from competition with a known ligand.

Data on four molecules can be found in ChEMBL document CHEMBL1146073, “A pyridazine series of alpha2/alpha3 subtype selective GABA A agonists for the treatment of anxiety” (J Med Chem, 2006).

Structures are written as SMILES.

The nature of series [1]: Oral bioavailability in rat. It counts as ADME, organism-based. To be noted: in vivo. In short, it runs like this:
(§1)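 Pharmacokinetics from six animals per species: three dosed iv and three dosed po.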

Series [2] deals with T1, GABA-A receptor; anion channel (Rattus norvegicus) (UniProt O09028+P15431+P18506+P18508+P19969+P20236+P23574+P23576+P28471+P28473+P30191+P62813+P63079+P63138+Q91ZM7+Q9ES14). The series is described as follows: Receptor occupancy in vivo by displacement of [3H]Ro-151788 binding from GABA-A receptor in rat at 1 mg/kg, po. Format: functional, organism-based. Further details: dose 1 mg/kg. In short, it runs like this:
(§2)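 Rat in vivo occupancy measured by [3H]Ro 15-1788 binding after oral dosing. Rats taken as a subgroup after the plus-maze trial, i.e. 30 min post-dose or later. ED50 derived from dose-dependent occupancy. Mean ± SEM, n = 5-10/group.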
(In general: Displacement assays read how much labelled ligand stays bound in the presence of the test substance.)

Series [3] has as its target T1, GABA-A receptor; anion channel (Rattus norvegicus). Description: Receptor occupancy in vivo by displacement of [3H]Ro 15-1788 binding from GABA-A receptor in rat, po. Format: functional, organism-based. The method, boiled down:
as §2

Series [4] can be described thus: Plasma clearance in dog. It counts as ADME, organism-based, Canis lupus familiaris. The method, boiled down:
as §1

A short description of series [5]: Half life in dog. Format: ADME, organism-based, Canis lupus familiaris. To be noted: in vivo. In short, it runs like this: as §1
Series [6] concerns the target GABA-A receptor; alpha-3/beta-3/gamma-2 (Homo sapiens) (UniProt P18507+P28472+P34903). Description: Efficacy against recombinant human GABA-Aalpha3 plus beta-3-gamma-2 expressed in L(tk-) cells by whole cell patch clamp method relative to chlordiazepoxide. It counts as functional, cell-based. In short, it runs like this:
(§3)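 Whole-cell patch clamp on αxβ3γ2 receptors stably expressed in L(tk-) cells, measuring the effect on current evoked by an EC20-equivalent of GABA. Reported relative to full agonist chlordiazepoxide (=1.0), or as direct percent modulation of the EC20 control, with inverse agonism given as percent. Mean of at least four independent experiments.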

The target in series [7] is T2, GABA-A receptor; alpha-2/beta-3/gamma-2 (Homo sapiens, UniProt P18507+P28472+P47869).
T2 sequence (P18507 whole entry): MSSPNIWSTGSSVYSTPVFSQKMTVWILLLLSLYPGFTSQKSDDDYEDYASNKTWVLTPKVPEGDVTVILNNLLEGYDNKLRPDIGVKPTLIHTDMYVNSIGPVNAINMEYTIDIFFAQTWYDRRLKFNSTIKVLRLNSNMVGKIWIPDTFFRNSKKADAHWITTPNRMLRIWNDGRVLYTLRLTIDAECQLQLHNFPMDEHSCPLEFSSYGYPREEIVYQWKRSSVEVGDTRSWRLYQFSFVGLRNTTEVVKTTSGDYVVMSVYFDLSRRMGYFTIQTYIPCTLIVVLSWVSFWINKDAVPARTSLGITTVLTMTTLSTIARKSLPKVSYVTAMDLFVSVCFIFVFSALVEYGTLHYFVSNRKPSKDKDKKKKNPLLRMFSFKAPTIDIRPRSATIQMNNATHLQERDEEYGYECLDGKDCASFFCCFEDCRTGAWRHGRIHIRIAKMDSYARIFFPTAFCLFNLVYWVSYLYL
T2 sequence (P28472 whole entry): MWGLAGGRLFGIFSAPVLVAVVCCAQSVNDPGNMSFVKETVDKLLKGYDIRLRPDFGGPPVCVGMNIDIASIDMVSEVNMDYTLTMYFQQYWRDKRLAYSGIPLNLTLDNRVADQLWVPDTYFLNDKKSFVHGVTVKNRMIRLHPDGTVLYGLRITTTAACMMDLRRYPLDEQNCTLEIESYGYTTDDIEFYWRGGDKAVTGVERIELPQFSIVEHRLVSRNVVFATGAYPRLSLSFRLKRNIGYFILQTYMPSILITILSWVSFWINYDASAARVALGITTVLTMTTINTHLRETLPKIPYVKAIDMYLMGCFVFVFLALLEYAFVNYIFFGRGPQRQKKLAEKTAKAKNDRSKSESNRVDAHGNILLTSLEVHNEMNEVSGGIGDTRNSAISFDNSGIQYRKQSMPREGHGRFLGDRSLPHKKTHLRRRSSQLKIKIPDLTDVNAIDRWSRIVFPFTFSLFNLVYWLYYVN
T2 sequence (P47869 whole entry): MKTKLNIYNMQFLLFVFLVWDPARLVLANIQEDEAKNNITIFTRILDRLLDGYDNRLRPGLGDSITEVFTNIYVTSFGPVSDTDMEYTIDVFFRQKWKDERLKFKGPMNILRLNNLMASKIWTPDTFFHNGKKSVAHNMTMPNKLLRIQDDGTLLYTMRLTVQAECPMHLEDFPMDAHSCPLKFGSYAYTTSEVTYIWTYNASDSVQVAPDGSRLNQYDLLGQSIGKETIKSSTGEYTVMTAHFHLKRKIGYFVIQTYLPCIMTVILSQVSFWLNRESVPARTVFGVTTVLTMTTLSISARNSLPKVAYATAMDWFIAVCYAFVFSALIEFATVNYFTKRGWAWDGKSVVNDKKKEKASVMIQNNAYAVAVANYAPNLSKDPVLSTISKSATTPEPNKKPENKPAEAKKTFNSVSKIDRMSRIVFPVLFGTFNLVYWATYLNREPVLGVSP
Description: Displacement of [3H]Ro-151788 from recombinant human GABA-Aalpha2 receptor plus beta3gamma2. It counts as protein-complex assay. In short, it runs like this:
(§4)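 Benzodiazepine-site binding on stably transfected αxβ3γ2 receptors (x = 1, 2, 3 or 5). Inhibition curves run with [3H]Ro15-1788 at roughly twice its Kd. Ki derived by Cheng-Prusoff equation. Mean of three to six determinations.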

Series [8] is described as follows: Oral bioavailability in dog. It counts as ADME, organism-based, Canis lupus familiaris. To be noted: in vivo. In short, it runs like this: as §1
Series [9] addresses T3, GABA-A receptor; alpha-5/beta-3/gamma-2 (Homo sapiens) (UniProt P18507+P28472+P31644). Description: Efficacy against recombinant human GABA-Aalpha5 plus beta-3-gamma-2 expressed in L(tk-) cells by whole cell patch clamp method relative to chlordiazepoxide. It counts as functional, cell-based. The method, boiled down: as §3
Series [10] has as its target T4, GABA-A receptor; alpha-1/beta-3/gamma-2 (Homo sapiens, UniProt P14867+P18507+P28472).
T4 sequence (P14867 whole entry): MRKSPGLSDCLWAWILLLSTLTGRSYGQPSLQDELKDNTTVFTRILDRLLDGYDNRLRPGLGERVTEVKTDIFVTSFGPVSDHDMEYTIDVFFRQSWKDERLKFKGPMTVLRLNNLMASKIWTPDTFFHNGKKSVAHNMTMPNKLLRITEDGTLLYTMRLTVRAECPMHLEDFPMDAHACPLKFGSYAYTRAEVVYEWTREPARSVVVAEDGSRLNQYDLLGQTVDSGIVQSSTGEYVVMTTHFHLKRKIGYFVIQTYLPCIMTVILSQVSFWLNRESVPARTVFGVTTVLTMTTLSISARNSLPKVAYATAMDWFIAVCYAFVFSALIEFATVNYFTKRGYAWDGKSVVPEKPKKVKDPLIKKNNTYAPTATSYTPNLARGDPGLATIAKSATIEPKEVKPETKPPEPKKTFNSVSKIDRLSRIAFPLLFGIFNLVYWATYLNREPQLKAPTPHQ
T4 sequence (P18507 whole entry): T2 sequence (P18507 whole entry)
T4 sequence (P28472 whole entry): T2 sequence (P28472 whole entry)
The series is described as follows: Displacement of [3H]Ro-151788 from recombinant human GABA-Aalpha1 receptor plus beta3gamma2. It counts as protein-complex assay. The method, boiled down: as §4

The nature of series [11]: Half life in Rhesus monkey. It counts as ADME, organism-based, Macaca mulatta. To be noted: in vivo. The method, boiled down: as §1
The target of series [12] is T3, GABA-A receptor; alpha-5/beta-3/gamma-2 (Homo sapiens). Description: Efficacy against recombinant human GABA-Aalpha5 plus beta-3-gamma-2 expressed in L(tk-) cells by whole cell patch clamp method. It counts as functional, cell-based. The method, boiled down: as §3
The nature of series [13]: Plasma clearance in Rhesus monkey. It counts as ADME, organism-based, Macaca mulatta. In short, it runs like this: as §1
In series [14] the target is T1, GABA-A receptor; anion channel (Rattus norvegicus). The series is described as follows: Receptor occupancy in vivo by displacement of [3H]Ro-151788 binding from GABA-A receptor in rat at 0.1 mg/kg, po. Further details: dose 0.1 mg/kg. Format: functional, organism-based. The method, boiled down: as §2

Consider `Fc1cnc(-c2cc(-c3ccc(F)c(-c4ncc(F)cc4F)c3)cnn2)c(F)c1`, for which the bioavailability was 88% in series [1] and 40% in [8]. The Activity in series [2] stood at 71%. The molecule further showed an Occ50 in [3] of 0.52 mg/kg. The molecule also came in with a clearance in series [4] of 3.9 mL/min/kg. This molecule had a half-life in [5] of 15 h. Moreover, the Efficacy stood at 0.44 in [6] and 0.01 in series [9]. Further, the results for the Ki in series [7] and in series [10] were 10.9 nM and 1.5 nM, respectively.
Take `Fc1cnc(-c2cc(-c3cnnc(-c4c(F)cncc4F)c3)ccc2F)c(F)c1`: the bioavailability in [1] is 50%; in series [8], 72%. The half-life in [11] is 8.4 h; in series [5], 3.9 h. In series [3], the Occ50 was found to be 0.22 mg/kg. Moreover, the values for the clearance in [4] and in series [13] were 17 mL/min/kg and 6 mL/min/kg, respectively. Also, the Efficacy in series [12] is -5%; in series [6] it was 0.39. The Ki in [10] worked out at 1.8 nM.
In turn, `Fc1cnc(-c2cc(-c3cnnc(-c4c(F)cc(F)cc4F)c3)ccc2F)c(F)c1` registered an Activity in [3] of 0.7 mg/kg. Moreover, the results for the Efficacy in series [6] and in series [9] were 0.4 and 0.14, respectively. For the same molecule, the Ki turned out to be 4.6 nM in series [7] and 2.6 nM in [10].
Turning to `Fc1cnc(-c2cc(-c3ccc(F)c(-c4ncccc4F)c3)cnn2)c(F)c1`, the bioavailability in series [1] stood at 100%. In series [14], this molecule gave an Activity of 57%. Further, the Occ50 in series [3] was determined as 0.09 mg/kg. In addition, the values for the Efficacy in [6] and in [9] were 0.7 and 0.4, respectively. For the same molecule, the Ki in series [10] is 0.5 nM.
